# Screening results as filed in PubChem BioAssay.
# KCNQ1 inh – blocks the human KCNQ1 potassium channel | AID 2642 | CHO-K1 KCNQ1, FluxOR thallium flux fluorescence; active compounds read high | actives 1.3% (n = 310,000) | B-score at 10 µM;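 active = compounds whose thallium flux B-score, printed positive for inhibition, exceeds three library SD while starting fluorescence stays within three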;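 also: channel opened by potassium depolarization with thallium stimulus after 20 min compound exposure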
# KCNK3 inh – human KCNK3 channel inhibition, primary screen; actives 0.84% (n = 340,000); O14649; CHO-KCNK3 thallium flux, FluxOR fluorescence; active compounds read low; B-score at 10 µM;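 active = B-score under library mean minus 4 SD, starting fluorescence ratio at most library mean plus 5 SD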;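 also: more negative B-score means stronger inhibition of thallium flux through KCNK3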
# KCC2 mod – KCC2 (human) Cl- transport modulation; Q9H2X9; KCC2 cells, thallium flux FluoZin-2 fluorescence; B-score of Tl+ flux slope (higher = more flux/activation; lower = inhibition) at 10 µM; actives 2.2% (n = 190,000); AID 1456;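 active = thallium flux slope and its plate-corrected score both differing from the plate sample mean at a set confidence after two filtering rounds, in either direction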;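 also: slope of fluorescence scaled to starting intensity during 10 to 20 s after thallium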
# KCNQ1 act – potentiates or activates the human KCNQ1 potassium channel | P51787 | CHO-K1 KCNQ1, thallium flux FluxOR fluorescence; active compounds read high | B-score at 10 µM | actives 0.35% (n = 310,000) | AID 2648;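 active = fluorescence ratio B-score, a plate-corrected score, at least three library SD, with initial intensity B-score within 5 SD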
#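 System: CHO-K1 cells stably expressing KCNQ1 / Medium: assay buffer for compound exposure, DMSO matched across wells / Reagent: thallium- and potassium-containing depolarizing buffer / Compound: one concentration, matched DMSO / Incubation: 20 min compound pretreatment at room temperature / Measured by: kinetic FluxOR fluorescence, 10 s baseline plus 110 s post-stimulus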
# hERG rescue – compounds protecting human hERG from proarrhythmic drug block. CHO-hERG, FluxOR thallium flux, dofetilide IC70 present. activation (rescue from dofetilide block), less the hit threshold, % at 10 µM. actives 0.51% (n = 310,000);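 active = activation above the mean of controls blocked by dofetilide plus 5 SD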;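 also: thallium influx through hERG after potassium depolarization seen as dye fluorescence rise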
# KCNK9 block – blocks the human KCNK9 two-pore domain potassium channel; HEK293 KCNK9, FluxOR thallium flux fluorescence; active compounds read low; actives 1.2% (n = 310,000); Q9NPC2; B-score at 10 µM; AID 488922;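 active = ratio B-score over 3 SD below the library mean, with starting fluorescence within 5 SD of its mean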;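 also: negative B-score means less thallium flux so channel inhibition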
# KCNK3 confirm – human KCNK3 channel inhibition, confirmation assay; shares compounds with KCNK3 inh; CHO-KCNK3 thallium flux, FluxOR fluorescence; 0% buffer, 100% carvedilol maximal block; actives 99% (n = 2,400); ratio percent of control, % at 10 µM;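 active = ratio percent of control, averaged over triplicates, above buffer control mean plus 5 SD, cut at about 64% in these data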;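 also: ratio is the fluorescence rise from min to max over baseline after thallium stimulus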
# KCNK3 noninduced – activity in cells without induced KCNK3 expression | shares compounds with KCNK3 inh | non-induced KCNK3 parental cells, FluxOR thallium flux; active compounds read low | thallium flux ratio (lower = more inhibition) at 10 µM | actives 40% (n = 2,400);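 active = thallium flux ratio, averaged over three wells, more than 5 SD below the buffer control mean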;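 also: host cells are CHO cells without KCNK3 induction; ratio is peak minus trough fluorescence over baseline then normalized to buffer controls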
# * = called active by the depositor; i = inactive; nt = not tested or not shown. Only some compounds are listed: those with a hit (about 4.1% of all), similar ones and a draw of the others.
SMILES,KCNQ1 inh,KCNK3 inh,KCC2 mod,KCNQ1 act,hERG rescue,KCNK9 block,KCNK3 confirm,KCNK3 noninduced
C=CC[C@@H]1C=C[C@H](O/N=C/[C@@H](NS(=O)(=O)c2ccc(C)cc2)[C@H](C)/C=C/CC(=O)OC)[C@@H](CO)O1,i,nt,-0.325,i,-4.8,i,nt,nt
COc1cc(/C=C/C(=O)NCC(=O)N2CCC(N(C)CCN3CCOCC3)CC2)ccc1OC(C)C,i,i,-0.0599,i,-8.6,i,nt,nt
CC(Sc1nc(N2CCOCC2)c2c(c1C#N)CC(C)(C)OC2)C(=O)O (stereo not drawn),i,i,nt,i,-5.2,i,nt,nt
CCCn1nnc(NC(=S)NC(=O)Cc2ccccc2)n1,i,i,nt,i,-7.1,i,nt,nt
O=C(COc1cccc2ccccc12)N1c2ccccc2CCc2ccccc21,i,-12.7*,0.396,i,-21.9,i,119.7*,0.151*
CCC(C(=O)Nc1ccccc1F)n1nc(C)c2c(C)n(-c3ccccc3)nc2c1=O (stereo not drawn),i,-11.6*,nt,i,-9.3,i,89.0*,i
CC1=NN(C(=O)CSCc2ccccc2)C(O)(c2ccc(F)cc2)C1 (stereo not drawn),i,-9.22*,-0.87,i,-5.2,-6.88*,94.7*,i
CC1Sc2ccc(S(=O)(=O)N(C)Cc3ccccc3)cc2NC1=O (stereo not drawn),i,-10.3*,nt,i,-4.6,i,93.3*,i
CC(=O)Oc1ccccc1-c1nc(/C=C/c2ccccc2)no1,i,i,nt,i,-3.2,i,nt,nt
CCCCC(=O)Oc1c(S(=O)(=O)c2ccc(C)cc2)c(C)nn1C(C)(C)C,i,-9.93*,nt,i,-1.4,i,95.3*,i
Cc1ccc(S(=O)(=O)Nc2ccccc2N=Cc2c(F)c(F)c(F)c(F)c2F)cc1,nt,-11.7*,nt,nt,nt,nt,114.0*,0.146*
CCOc1ccc(/C=C/C(O)=C2/C(=O)N(C)C3(C)CC2c2ccccc2O3)cc1OC (stereo not drawn),i,-9.88*,-1.54,i,-11.1,i,88.3*,i
COc1ccc(C(=O)NC(C)c2nnc(SCC(=O)NC3CCCCC3)n2C)cc1 (stereo not drawn),i,i,nt,i,-3.2,i,nt,nt
CCN(CC)c1ccc(/C=C(/C#N)C(=O)NC(C)C)o1,i,i,i,i,-20.4,i,nt,nt
Cc1ccc(NC(=O)c2ccc(Cl)c(S(=O)(=O)N3CCc4ccccc43)c2)nc1,nt,-11.5*,nt,nt,nt,nt,144.3*,0.133*
Cc1ccc(NC(=O)N(Cc2ccco2)C(C)c2ccco2)cc1C (stereo not drawn),i,-9.02*,nt,i,-7.5,i,110.0*,i
CCc1nc2sc3ccccc3c(=O)c2c(=O)n1Cc1ccc(OC)cc1,i,i,0.634,i,-2.2,i,nt,nt
OC1(c2cccc(C(F)(F)F)c2)CCN(c2ncnc3c2[nH]c2ccc(F)cc23)CC1,nt,-11.9*,nt,nt,nt,nt,131.7*,i
CCCn1c(NCc2cc(OC)ccc2OC)nc2ccccc21,i,i,nt,i,-13.9,i,nt,nt
CC(Cc1ccccc1)NC(=O)CC(c1ccccc1)c1ccccc1O (stereo not drawn),i,i,nt,i,-3.8,i,nt,nt
COc1cccc(NC(=O)CN(C)C(=O)/C=C/c2cn(-c3ccccc3)nc2-c2ccc(C)cc2)c1,10*,-8.7*,nt,i,-28.3,i,92.0*,i
C=CC(=O)Nc1ccc(CN2C(=O)N(c3c(Cl)c(OC)cc(OC)c3Cl)Cc3cnc(NCCCCN(CC)CC)nc32)cc1,nt,i,nt,nt,nt,nt,nt,nt
O=C(c1c(F)cccc1F)N(Cc1cccs1)C1CCCC1,i,i,-0.509,i,-7.5,i,nt,nt
COc1cccc(CN2CCN(S(=O)(=O)c3ccc(Cl)s3)CC2)c1,i,-9.22*,nt,i,-3.8,i,116.3*,0.127*
COc1ccccc1N(CC(=O)NCCSCc1ccc(Cl)cc1)S(C)(=O)=O,i,i,nt,i,-3.5,i,nt,nt
